Results reported in ChEMBL document CHEMBL3627671, “Novel derivatives of nitro-substituted salicylic acids: Synthesis, antimicrobial activity and cytotoxicity” (Bioorg Med Chem, 2015).
In brackets after ≈: the same amount, converted by molar mass.

How the values were obtained:
Assay type in all cases: functional
Mycobacterium kansasii [1] = experiment: Antimycobacterial activity against Mycobacterium kansasii 235/80 after 14 days; conditions: 235/80, 336 h
Method in brief: (§1)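 Šula's semisynthetic medium micromethod at 37 °C, read after 7, 14 and 21 days. The 1.0 McFarland suspension was diluted 10^-4. MIC determined. 6509/96 is a clinical isolate.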

Mycobacterium kansasii [2] = experiment: Antimycobacterial activity against Mycobacterium kansasii 235/80 after 21 days; conditions: 235/80, 504 h; method in brief: as §1
Mycobacterium avium [3] = experiment: Antimycobacterial activity against Mycobacterium avium 330/80 after 21 days; conditions: 330/80, 504 h
Mycobacterium avium [4] = experiment: Antimycobacterial activity against Mycobacterium avium 330/80 after 14 days; conditions: 330/80, 336 h
Mycobacterium kansasii [5] = experiment: Antimycobacterial activity against Mycobacterium kansasii 6509/96 after 14 days; conditions: 6509/96, 336 h; method in brief: as §1
[6] = system: Mycobacterium tuberculosis; experiment: Antimycobacterial activity against Mycobacterium tuberculosis H37Rv 331/88 after 21 days; conditions: H37Rv 331/88, 504 h
Mycobacterium kansasii [7] = experiment: Antimycobacterial activity against Mycobacterium kansasii 235/80 after 7 days; conditions: 235/80, 168 h; method in brief: as §1
Mycobacterium kansasii [8] = experiment: Antimycobacterial activity against Mycobacterium kansasii 6509/96 after 7 days; conditions: 6509/96, 168 h; method in brief: as §1
Mycobacterium kansasii [9] = experiment: Antimycobacterial activity against Mycobacterium kansasii 6509/96 after 21 days; conditions: 6509/96, 504 h; method in brief: as §1
[10] = system: Mycobacterium tuberculosis; experiment: Antimycobacterial activity against Mycobacterium tuberculosis H37Rv 331/88 after 14 days; conditions: H37Rv 331/88, 336 h
Candida tropicalis [11] = experiment: Antifungal activity against Candida tropicalis 156 after 24 hrs by microdilution broth method; conditions: Candida tropicalis, 156, 24 h
Method in brief: (§2)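 CLSI M27-A3 broth microdilution in RPMI 1640 with glutamine, buffered to pH 7.0 with MOPS; DMSO diluent. Yeast inoculum 5 × 10^3 ± 0.2 CFU/mL. Moulds grown on Sabouraud agar 3–10 days before spore harvest, final inoculum 0.5-5 × 10^4 CFU/mL, checked in a Bürker chamber. Incubated dark, humid, 35 °C, read at 24 and 48 h visually and at 540 nm. MIC taken as ≥80% (yeasts) or ≥50% (filamentous) growth reduction versus control.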

Nakaseomyces glabratus [12] = experiment: Antifungal activity against Candida glabrata 20/I after 24 hrs by microdilution broth method; method in brief: as §2
[13] = system: Trichophyton mentagrophytes; experiment: Antifungal activity against Trichophyton mentagrophytes 445 after 48 hrs by microdilution broth method; conditions: Trichophyton mentagrophytes, 445, 48 h
Nakaseomyces glabratus [14] = experiment: Antifungal activity against Candida glabrata 20/I after 48 hrs by microdilution broth method; method in brief: as §2
Pichia kudriavzevii [15] = experiment: Antifungal activity against Candida krusei E28 after 24 hrs by microdilution broth method; conditions: E28, 24 h; method in brief: as §2
Trichosporon asahii [16] = experiment: Antifungal activity against Trichosporon asahii 1188 after 24 hrs by microdilution broth method; conditions: Trichosporon asahii, 1188, 24 h; method in brief: as §2
Lichtheimia corymbifera [17] = experiment: Antifungal activity against Absidia corymbifera 272 after 24 hrs by microdilution broth method; conditions: Lichtheimia corymbifera, 272, 24 h; method in brief: as §2
Aspergillus fumigatus [18] = experiment: Antifungal activity against Aspergillus fumigatus 231 after 24 hrs by microdilution broth method; conditions: Aspergillus fumigatus, 231, 24 h; method in brief: as §2
Candida tropicalis [19] = experiment: Antifungal activity against Candida tropicalis 156 after 48 hrs by microdilution broth method; conditions: Candida tropicalis, 156, 48 h; method in brief: as §2
Lichtheimia corymbifera [20] = experiment: Antifungal activity against Absidia corymbifera 272 after 48 hrs by microdilution broth method; conditions: Lichtheimia corymbifera, 272, 48 h; method in brief: as §2
Candida albicans [21] = experiment: Antifungal activity against Candida albicans ATCC 44859 after 24 hrs by microdilution broth method; conditions: ATCC 44859, 24 h; method in brief: as §2
[22] = system: Trichophyton mentagrophytes; experiment: Antifungal activity against Trichophyton mentagrophytes 445 after 24 hrs by microdilution broth method; conditions: Trichophyton mentagrophytes, 445, 24 h
Candida albicans [23] = experiment: Antifungal activity against Candida albicans ATCC 44859 after 48 hrs by microdilution broth method; conditions: ATCC 44859, 48 h; method in brief: as §2
Pichia kudriavzevii [24] = experiment: Antifungal activity against Candida krusei E28 after 48 hrs by microdilution broth method; conditions: E28, 48 h; method in brief: as §2
Trichosporon asahii [25] = experiment: Antifungal activity against Trichosporon asahii 1188 after 48 hrs by microdilution broth method; conditions: Trichosporon asahii, 1188, 48 h; method in brief: as §2
Aspergillus fumigatus [26] = experiment: Antifungal activity against Aspergillus fumigatus 231 after 48 hrs by microdilution broth method; conditions: Aspergillus fumigatus, 231, 48 h; method in brief: as §2
[27] = system: Staphylococcus epidermidis; experiment: Antibacterial activity against Staphylococcus epidermidis H 6966/08 after 24 hrs by microdilution broth method; conditions: H 6966/08, 24 h
Method in brief: (§3)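 Mueller-Hinton broth microdilution (modified M07-A07), pH 7.4 (±0.2). Compounds dissolved in DMSO, tested at final 500 to 0.49 µmol/L. Inoculum in sterile water matched to 0.5 McFarland. Incubated in the dark, humid atmosphere, 35 °C, read at 24 and 48 h visually and at 540 nm. MIC taken as ≥95% growth reduction (IC95) versus control.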

Pseudomonas aeruginosa [28] = experiment: Antibacterial activity against Pseudomonas aeruginosa CCM 1961 after 48 hrs by microdilution broth method; conditions: CCM 1961, 48 h; method in brief: as §3
Staphylococcus aureus [29] = experiment: Antibacterial activity against methicillin-resistant Staphylococcus aureus H 5996/08 after 48 hrs by microdilution broth method; conditions: H 5996/08, 48 h
Staphylococcus aureus [30] = experiment: Antibacterial activity against methicillin-resistant Staphylococcus aureus H 5996/08 after 24 hrs by microdilution broth method; conditions: H 5996/08, 24 h
Pseudomonas aeruginosa [31] = experiment: Antibacterial activity against Pseudomonas aeruginosa CCM 1961 after 24 hrs by microdilution broth method; conditions: CCM 1961, 24 h; method in brief: as §3
Enterococcus sp. [32] = experiment: Antibacterial activity against Enterococcus sp. J 14365/08 after 24 hrs by microdilution broth method; conditions: J 14365/08, 24 h; method in brief: as §3
Enterococcus sp. [33] = experiment: Antibacterial activity against Enterococcus sp. J 14365/08 after 48 hrs by microdilution broth method; conditions: J 14365/08, 48 h; method in brief: as §3
Klebsiella pneumoniae [34] = experiment: Antibacterial activity against Klebsiella pneumoniae D 11750/08 after 48 hrs by microdilution broth method; conditions: D 11750/08, 48 h; method in brief: as §3
Escherichia coli [35] = experiment: Antibacterial activity against Escherichia coli CCM4517 after 48 hrs by microdilution broth method; conditions: CCM4517, 48 h; method in brief: as §3
Staphylococcus aureus [36] = experiment: Antibacterial activity against Staphylococcus aureus CCM 4516/08 after 48 hrs by microdilution broth method; conditions: CCM 4516/08, 48 h
Klebsiella pneumoniae [37] = experiment: Antibacterial activity against ESBL-positive Klebsiella pneumoniae J 14368/08 after 24 hrs by microdilution broth method; conditions: J 14368/08, 24 h; method in brief: as §3
Klebsiella pneumoniae [38] = experiment: Antibacterial activity against Klebsiella pneumoniae D 11750/08 after 24 hrs by microdilution broth method; conditions: D 11750/08, 24 h; method in brief: as §3
[39] = system: Staphylococcus epidermidis; experiment: Antibacterial activity against Staphylococcus epidermidis H 6966/08 after 48 hrs by microdilution broth method; conditions: H 6966/08, 48 h; method in brief: as §3
Escherichia coli [40] = experiment: Antibacterial activity against Escherichia coli CCM4517 after 24 hrs by microdilution broth method; conditions: CCM4517, 24 h; method in brief: as §3
Staphylococcus aureus [41] = experiment: Antibacterial activity against Staphylococcus aureus CCM 4516/08 after 24 hrs by microdilution broth method; conditions: CCM 4516/08, 24 h
Klebsiella pneumoniae [42] = experiment: Antibacterial activity against ESBL-positive Klebsiella pneumoniae J 14368/08 after 48 hrs by microdilution broth method; conditions: J 14368/08, 48 h; method in brief: as §3

SMILES	MIC (Mycobacterium kansasii [1]) [µM]	MIC (Mycobacterium kansasii [2]) [µM]	MIC (Mycobacterium avium [3]) [µM]	MIC (Mycobacterium avium [4]) [µM]	MIC (Mycobacterium kansasii [5]) [µM]	MIC [6] [µM]	MIC (Mycobacterium kansasii [7]) [µM]	MIC (Mycobacterium kansasii [8]) [µM]	MIC (Mycobacterium kansasii [9]) [µM]	MIC [10] [µM]	other results
O=C(Nc1ccc([N+](=O)[O-])c(C(F)(F)F)c1)c1cccc([N+](=O)[O-])c1O	62.5 (≈ 23.2 µg/mL)	125 (≈ 46.4 µg/mL)	500 (≈ 186 µg/mL)	250 (≈ 92.8 µg/mL)	62.5 (≈ 23.2 µg/mL)	16 (≈ 5.94 µg/mL)	32 (≈ 11.9 µg/mL)	32 (≈ 11.9 µg/mL)	62.5 (≈ 23.2 µg/mL)	16 (≈ 5.94 µg/mL)	–
O=C(Nc1cccc([N+](=O)[O-])c1)c1cccc([N+](=O)[O-])c1O	250 (≈ 75.8 µg/mL)	250 (≈ 75.8 µg/mL)	> 500	> 500	250 (≈ 75.8 µg/mL)	62.5 (≈ 19 µg/mL)	62.5 (≈ 19 µg/mL)	62.5 (≈ 19 µg/mL)	250 (≈ 75.8 µg/mL)	62.5 (≈ 19 µg/mL)	–
O=C(Nc1ccc([N+](=O)[O-])cc1)c1cccc([N+](=O)[O-])c1O	62.5 (≈ 19 µg/mL)	125 (≈ 37.9 µg/mL)	125 (≈ 37.9 µg/mL)	125 (≈ 37.9 µg/mL)	125 (≈ 37.9 µg/mL)	32 (≈ 9.7 µg/mL)	32 (≈ 9.7 µg/mL)	62.5 (≈ 19 µg/mL)	125 (≈ 37.9 µg/mL)	32 (≈ 9.7 µg/mL)	–
OC(Cn1cncn1)(Cn1cncn1)c1ccc(F)cc1F [FLUCONAZOLE]	–	–	–	–	–	–	–	–	–	–	MIC (Candida tropicalis [11]): > 500 µM; MIC (Nakaseomyces glabratus [12]): 31.2 µM (≈ 9.57 µg/mL); MIC [13]: 125 µM (≈ 38.3 µg/mL); MIC (Nakaseomyces glabratus [14]): 500 µM (≈ 153 µg/mL); MIC (Pichia kudriavzevii [15]): 125 µM (≈ 38.3 µg/mL); MIC (Trichosporon asahii [16]): 250 µM (≈ 76.6 µg/mL); MIC (Lichtheimia corymbifera [17]): > 500 µM; MIC (Aspergillus fumigatus [18]): > 500 µM; MIC (Candida tropicalis [19]): > 500 µM; MIC (Lichtheimia corymbifera [20]): > 500 µM; MIC (Candida albicans [21]): 0.24 µM (≈ 0.0735 µg/mL); MIC [22]: 7.81 µM (≈ 2.39 µg/mL); MIC (Candida albicans [23]): 0.24 µM (≈ 0.0735 µg/mL); MIC (Pichia kudriavzevii [24]): 250 µM (≈ 76.6 µg/mL); MIC (Trichosporon asahii [25]): 500 µM (≈ 153 µg/mL); MIC (Aspergillus fumigatus [26]): > 500 µM
NNC(=O)c1ccncc1 [ISONIAZID]	> 250	> 250	> 250	> 250	8 (≈ 1.1 µg/mL)	1 (≈ 0.137 µg/mL)	> 250	4 (≈ 0.549 µg/mL)	8 (≈ 1.1 µg/mL)	0.5 (≈ 0.0686 µg/mL)	–
CC1(C)S[C@@H]2[C@H](NC(=O)Cc3ccccc3)C(=O)N2[C@H]1C(=O)O [PENICILLIN G]	–	–	–	–	–	–	–	–	–	–	MIC [27]: 250 µM (≈ 83.6 µg/mL); MIC (Pseudomonas aeruginosa [28]): > 500 µM; MIC (Staphylococcus aureus [29]): 125 µM (≈ 41.8 µg/mL); MIC (Staphylococcus aureus [30]): 62.5 µM (≈ 20.9 µg/mL); MIC (Pseudomonas aeruginosa [31]): > 500 µM; MIC (Enterococcus sp. [32]): 7.81 µM (≈ 2.61 µg/mL); MIC (Enterococcus sp. [33]): 15.6 µM (≈ 5.22 µg/mL); MIC (Klebsiella pneumoniae [34]): 500 µM (≈ 167 µg/mL); MIC (Escherichia coli [35]): 125 µM (≈ 41.8 µg/mL); MIC (Staphylococcus aureus [36]): 0.98 µM (≈ 0.328 µg/mL); MIC (Klebsiella pneumoniae [37]): > 500 µM; MIC (Klebsiella pneumoniae [38]): 500 µM (≈ 167 µg/mL); MIC [39]: 250 µM (≈ 83.6 µg/mL); MIC (Escherichia coli [40]): 125 µM (≈ 41.8 µg/mL); MIC (Staphylococcus aureus [41]): 0.98 µM (≈ 0.328 µg/mL); MIC (Klebsiella pneumoniae [42]): > 500 µM
